According to ChEMBL document CHEMBL4400518, “Synthesis, antimicrobial and cytotoxic activities, and molecular docking studies of N-arylsulfonylindoles containing an aminoguanidine, a semicarbazide, and a thiosemicarbazide moiety” (Eur J Med Chem, 2019):
In brackets after ≈: the same amount, converted by molar mass.

How the values were obtained:
HEK-293T = test: Cytotoxicity against HEK293T cells measured after 48 hrs by CCK8 assay; type: cell-based; conditions: Homo sapiens
Procedure, shortened: (§1)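 Cells kept in DMEM with 10% FBS and penicillin-streptomycin at 37 °C, 5% CO2. About 1×10^4 cells per well attached for 24 h, then exposed for 48 h to 0.3, 1, 3, 10, 30 and 100 µmol/L of compound, in triplicate wells. CCK-8 added for 3 h, OD read at 450 nm. IC50 is the concentration inhibiting growth by 50%.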

[1] = Selectivity index, ratio of IC50 for HEK293T cells to MIC for Pseudomonas aeruginosa CMCC 10104; type: toxicity; conditions: human, read-out: Selectivity Index
[2] = Selectivity index, ratio of IC50 for HEK293T cells to MIC for Staphylococcus aureus CMCC(B) 26003; type: toxicity; conditions: human, read-out: Selectivity Index
Pseudomonas aeruginosa [3] = test: Antibacterial activity against Pseudomonas aeruginosa CMCC 27853 measured after 24 hrs by ELISA; type: functional; conditions: CMCC 27853, 24 h
Procedure, shortened: (§2)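 Broth microdilution MIC. Mid-log bacteria in MHB or TSB diluted 1000-fold, inoculated at 10^5 CFU/mL. Compounds added from DMSO stocks; final DMSO at most 0.05%. Incubation 24 h at 37 °C. Growth read as absorbance at 630 nm. MIC taken as the lowest concentration giving complete growth inhibition. Three independent experiments.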

[4] = Selectivity index, ratio of IC50 for HEK293T cells to MIC for Staphylococcus aureus CMCC 25923; type: toxicity; conditions: human, read-out: Selectivity Index
Staphylococcus aureus [5] = test: Antibacterial activity against Staphylococcus aureus CMCC 25923 measured after 24 hrs by ELISA; type: functional; conditions: CMCC 25923, 24 h; procedure, shortened: as §2
[6] = Cytotoxicity against human A590 cells measured after 48 hrs by CCK8 assay; type: functional, cell-based; procedure, shortened: as §1
Enterococcus faecalis = test: Antibacterial activity against Enterococcus faecalis CMCC 29212 measured after 24 hrs by ELISA; type: functional; conditions: CMCC 29212, 24 h; procedure, shortened: as §2
[7] = Selectivity index, ratio of IC50 for HEK293T cells to MIC for methicillin-resistant Staphylococcus aureus ATCC 33591; type: toxicity; conditions: human, read-out: Selectivity Index
Escherichia coli [8] = test: Antibacterial activity against multidrug-resistant Escherichia coli ATCC BAA-196 measured after 24 hrs by ELISA; type: functional; conditions: ATCC BAA-196, 24 h
Procedure, shortened: (§3)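 Broth serial dilution MIC. Mid-log bacteria in Mueller-Hinton or Tryptone Soya broth, diluted 1000-fold and inoculated at 10^5 CFU/mL. Compounds from DMSO stock, final DMSO ≤0.05%. Incubated 24 h at 37 °C; growth read as absorbance at 630 nm. MIC is the lowest concentration giving complete growth inhibition. Three independent experiments.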

Escherichia coli [9] = test: Antibacterial activity against Escherichia coli CMCC 44568 measured after 24 hrs by ELISA; type: functional; conditions: CMCC 44568, 24 h; procedure, shortened: as §2
Pseudomonas aeruginosa [10] = test: Antibacterial activity against multidrug-resistant Pseudomonas aeruginosa ATCC BAA-2111 measured after 24 hrs by ELISA; type: functional; conditions: ATCC BAA-2111, 24 h; procedure, shortened: as §3
[11] = Selectivity index, ratio of IC50 for HEK293T cells to MIC for multidrug-resistant Pseudomonas aeruginosa ATCC BAA-2111; type: toxicity; conditions: human, read-out: Selectivity Index
[12] = Selectivity index, ratio of IC50 for HEK293T cells to MIC for methicillin-resistant Staphylococcus aureus ATCC 43300; type: toxicity; conditions: human, read-out: Selectivity Index
Escherichia coli [13] = test: Antibacterial activity against Escherichia coli CMCC 25922 measured after 24 hrs by ELISA; type: functional; conditions: CMCC 25922, 24 h; procedure, shortened: as §2
Staphylococcus aureus [14] = test: Antibacterial activity against methicillin-resistant Staphylococcus aureus ATCC 43300 measured after 24 hrs by ELISA; type: functional; conditions: ATCC 43300, 24 h; procedure, shortened: as §3
[15] = Selectivity index, ratio of IC50 for HEK293T cells to MIC for Streptococcus pneumoniae CMCC 31968; type: toxicity; conditions: human, read-out: Selectivity Index
[16] = Selectivity index, ratio of IC50 for HEK293T cells to MIC for Bacillus subtilis CMCC 63501; type: toxicity; conditions: human, read-out: Selectivity Index
Streptococcus pyogenes = test: Antibacterial activity against Streptococcus pyogenes CMCC 32067 measured after 24 hrs by ELISA; type: functional; conditions: CMCC 32067, 24 h; procedure, shortened: as §2
[17] = Selectivity index, ratio of IC50 for HEK293T cells to MIC for Escherichia coli CMCC 25922; type: toxicity; conditions: human, read-out: Selectivity Index
SGC-7901 = test: Cytotoxicity against human SGC7901 cells measured after 48 hrs by CCK8 assay; type: functional, cell-based; conditions: SGC-7901, 48 h; procedure, shortened: as §1
Staphylococcus aureus [18] = test: Antibacterial activity against Staphylococcus aureus CMCC(B) 26003 measured after 24 hrs by ELISA; type: functional; conditions: CMCC(B) 26003, 24 h; procedure, shortened: as §2
Pseudomonas aeruginosa [19] = test: Antibacterial activity against Pseudomonas aeruginosa CMCC 10104 measured after 24 hrs by ELISA; type: functional; conditions: CMCC 10104, 24 h; procedure, shortened: as §2
[20] = Selectivity index, ratio of IC50 for HEK293T cells to MIC for Enterococcus faecalis CMCC 29212; type: toxicity; conditions: human, read-out: Selectivity Index
[21] = Selectivity index, ratio of IC50 for HEK293T cells to MIC for multidrug-resistant Escherichia coli ATCC BAA-196; type: toxicity; conditions: human, read-out: Selectivity Index
[22] = Selectivity index, ratio of IC50 for HEK293T cells to MIC for Streptococcus pyogenes CMCC 32067; type: toxicity; conditions: human, read-out: Selectivity Index
Bacillus subtilis = test: Antibacterial activity against Bacillus subtilis CMCC 63501 measured after 24 hrs by ELISA; type: functional; conditions: CMCC 63501, 24 h; procedure, shortened: as §2
[23] = Selectivity index, ratio of IC50 for HEK293T cells to MIC for Pseudomonas aeruginosa CMCC 27853; type: toxicity; conditions: human, read-out: Selectivity Index
Staphylococcus aureus [24] = test: Antibacterial activity against methicillin-resistant Staphylococcus aureus ATCC 33591 measured after 24 hrs by ELISA; type: functional; conditions: ATCC 33591, 24 h; procedure, shortened: as §3
[25] = Selectivity index, ratio of IC50 for HEK293T cells to MIC for Escherichia coli CMCC 44568; type: toxicity; conditions: human, read-out: Selectivity Index
Streptococcus pneumoniae = test: Antibacterial activity against Streptococcus pneumoniae CMCC 31968 measured after 24 hrs by ELISA; type: functional; conditions: CMCC 31968, 24 h

SMILES | IC50 (HEK-293T) [µM] | selectivity ratio [1] | selectivity ratio [2] | MIC (Pseudomonas aeruginosa [3]) [µM] | selectivity ratio [4] | MIC (Staphylococcus aureus [5]) [µM] | IC50 [6] [µM] | MIC (Enterococcus faecalis) [µM] | selectivity ratio [7] | MIC (Escherichia coli [8]) [µM] | MIC (Escherichia coli [9]) [µM] | MIC (Pseudomonas aeruginosa [10]) [µM] | selectivity ratio [11] | selectivity ratio [12] | MIC (Escherichia coli [13]) [µM] | MIC (Streptococcus pyogenes) [µM] | MIC (Staphylococcus aureus [18]) [µM] | MIC (Pseudomonas aeruginosa [19]) [µM] | MIC (Bacillus subtilis) [µM] | MIC (Streptococcus pneumoniae) [µM] | further results
CC/C(=N/NC(=N)N)c1cn(S(=O)(=O)c2ccc(C)cc2)c2ccc(Br)cc12 | 57.6 | < 0.21 | 13.3 | > 278 | 13.3 | 2.17 (≈ 1 µg/mL) | 2.33 | 4.34 (≈ 2.01 µg/mL) | 26.6 | 8.68 (≈ 4.01 µg/mL) | 4.34 (≈ 2.01 µg/mL) | > 69.4 | < 0.83 | 26.6 | 34.7 (≈ 16 µg/mL) | 139 (≈ 64.2 µg/mL) | 4.34 (≈ 2.01 µg/mL) | > 278 | 2.17 (≈ 1 µg/mL) | 1.08 (≈ 0.499 µg/mL) | MIC (Staphylococcus aureus [14]): 2.17 µM (≈ 1 µg/mL); selectivity ratio [15]: 53.4; selectivity ratio [16]: 26.6; selectivity ratio [17]: 1.66; IC50 (SGC-7901): 3.92 µM; selectivity ratio [20]: 13.3; selectivity ratio [21]: 6.64; selectivity ratio [22]: 0.42; selectivity ratio [23]: < 0.21; MIC (Staphylococcus aureus [24]): 2.17 µM (≈ 1 µg/mL); selectivity ratio [25]: 13.3
C/C(=N/NC(=N)N)c1cn(S(=O)(=O)c2ccccc2)c2ccccc12 |  |  |  | 90.1 (≈ 32 µg/mL) |  | 22.5 (≈ 8.01 µg/mL) |  | 45.1 (≈ 16 µg/mL) |  |  | 11.3 (≈ 4.01 µg/mL) |  |  |  | 45.1 (≈ 16 µg/mL) | 22.5 (≈ 8.01 µg/mL) | 22.5 (≈ 8.01 µg/mL) | 45.1 (≈ 16 µg/mL) | 22.5 (≈ 8.01 µg/mL) | 1.4 (≈ 0.498 µg/mL) | 
N=C(N)N/N=C\c1cn(S(=O)(=O)c2ccccc2)c2ccc(Br)cc12 | 71.6 | 7.5 | 0.47 | > 305 | 30.2 | 2.37 (≈ 0.996 µg/mL) | 14.7 | 19.1 (≈ 8.02 µg/mL) | 30 | 2.39 (≈ 1 µg/mL) | 1.19 (≈ 0.5 µg/mL) | > 76.4 | < 0.94 | 30 | 9.55 (≈ 4.01 µg/mL) | 305 (≈ 128 µg/mL) | 153 (≈ 64.2 µg/mL) | 9.55 (≈ 4.01 µg/mL) | 4.77 (≈ 2 µg/mL) | > 305 | MIC (Staphylococcus aureus [14]): 2.39 µM (≈ 1 µg/mL); selectivity ratio [15]: < 0.23; selectivity ratio [16]: 15; selectivity ratio [17]: 7.5; IC50 (SGC-7901): 3.06 µM; selectivity ratio [20]: 3.75; selectivity ratio [21]: 30; selectivity ratio [22]: 0.23; selectivity ratio [23]: < 0.23; MIC (Staphylococcus aureus [24]): 2.39 µM (≈ 1 µg/mL); selectivity ratio [25]: 60.2
Cc1ccc(S(=O)(=O)n2cc(/C=N\NC(=N)N)c3ccccc32)cc1 | 86.7 | 7.68 | 7.68 | 45.1 (≈ 16 µg/mL) | 7.68 | 11.3 (≈ 4.01 µg/mL) | 12.2 | 45.1 (≈ 16 µg/mL) | 15.4 | 11.3 (≈ 4.01 µg/mL) | 11.3 (≈ 4.01 µg/mL) | 11.3 (≈ 4.01 µg/mL) | 7.67 | 30.7 | 11.3 (≈ 4.01 µg/mL) | > 361 | 11.3 (≈ 4.01 µg/mL) | 11.3 (≈ 4.01 µg/mL) | 5.64 (≈ 2 µg/mL) | 2.82 (≈ 1 µg/mL) | MIC (Staphylococcus aureus [14]): 2.82 µM (≈ 1 µg/mL); selectivity ratio [15]: 30.7; selectivity ratio [16]: 15.4; selectivity ratio [17]: 7.68; IC50 (SGC-7901): 2.12 µM; selectivity ratio [20]: 1.92; selectivity ratio [21]: 7.67; selectivity ratio [22]: < 0.24; selectivity ratio [23]: 1.92; MIC (Staphylococcus aureus [24]): 5.63 µM (≈ 2 µg/mL); selectivity ratio [25]: 7.68
C/C(=N/NC(=N)N)c1cn(S(=O)(=O)c2ccc(C)cc2)c2ccccc12 | 53 | 4.89 | 4.89 | 347 (≈ 128 µg/mL) | 9.78 | 5.42 (≈ 2 µg/mL) | 2.68 | 43.4 (≈ 16 µg/mL) | 9.78 | 10.8 (≈ 4 µg/mL) | 10.8 (≈ 4 µg/mL) | > 86.7 | < 0.61 | 9.78 | 21.7 (≈ 8.01 µg/mL) | 21.7 (≈ 8.01 µg/mL) | 10.8 (≈ 4 µg/mL) | 10.8 (≈ 4 µg/mL) | 10.8 (≈ 4 µg/mL) | 2.71 (≈ 1 µg/mL) | MIC (Staphylococcus aureus [14]): 5.42 µM (≈ 2 µg/mL); selectivity ratio [15]: 19.6; selectivity ratio [16]: 4.89; selectivity ratio [17]: 2.44; IC50 (SGC-7901): 2.38 µM; selectivity ratio [20]: 1.22; selectivity ratio [21]: 4.89; selectivity ratio [22]: 2.44; selectivity ratio [23]: 0.15; MIC (Staphylococcus aureus [24]): 5.42 µM (≈ 2 µg/mL); selectivity ratio [25]: 4.89
